The values below come from ChEMBL document CHEMBL4190252, “Synthesis, antitumor activity and CDK1 inhibiton of new thiazole nortopsentin analogues” (Eur J Med Chem, 2017).

This experiment has as its target Cyclin-dependent kinase 1/cyclin B1 (Homo sapiens, UniProt P06493). The experiment is described as follows: Inhibition of recombinant human full length His-tagged CDK1/cyclin B expressed in baculovirus expression system after 60 mins in presence of omnia peptide substrate by fluorescence based assay. Summed up:
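Recombinant human CDK1/cyclin B in kinase buffer with Omnia peptide substrate, ATP and DTT, with inhibitor at 0.1–10 µM. Reactions ran for 60 min at 30 °C, with fluorescence read at ex 360/em 485 nm. Initial velocity came from the RFU-versus-time slope and was plotted against concentration for a dose-response IC50 fit. Values are mean±SD of two determinations.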

Sequence of Cyclin-dependent kinase 1/cyclin B1 (P06493 whole entry): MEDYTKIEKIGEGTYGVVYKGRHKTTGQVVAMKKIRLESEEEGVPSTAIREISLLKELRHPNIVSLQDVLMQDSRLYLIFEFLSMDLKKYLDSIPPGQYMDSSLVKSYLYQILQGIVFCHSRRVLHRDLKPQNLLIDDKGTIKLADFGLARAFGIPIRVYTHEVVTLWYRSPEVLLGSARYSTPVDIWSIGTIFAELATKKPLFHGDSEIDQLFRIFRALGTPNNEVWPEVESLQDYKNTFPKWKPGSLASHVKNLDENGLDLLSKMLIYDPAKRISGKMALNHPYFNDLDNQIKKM
Sequence of Cyclin-dependent kinase 1/cyclin B1 (P14635 whole entry, further chain): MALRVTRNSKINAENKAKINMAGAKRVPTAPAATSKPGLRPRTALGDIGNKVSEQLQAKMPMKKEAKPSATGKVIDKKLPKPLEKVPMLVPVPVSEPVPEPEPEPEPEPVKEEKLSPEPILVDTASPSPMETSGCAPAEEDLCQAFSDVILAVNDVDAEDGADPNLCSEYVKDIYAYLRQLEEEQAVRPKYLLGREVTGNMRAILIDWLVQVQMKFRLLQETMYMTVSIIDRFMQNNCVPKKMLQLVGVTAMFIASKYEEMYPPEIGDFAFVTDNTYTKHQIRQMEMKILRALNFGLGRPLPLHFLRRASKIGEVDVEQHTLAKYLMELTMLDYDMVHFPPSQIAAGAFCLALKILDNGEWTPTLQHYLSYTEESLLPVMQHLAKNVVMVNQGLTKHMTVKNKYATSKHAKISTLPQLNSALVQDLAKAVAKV

For `Cn1cc(-c2nc(-c3cn(C)c4ncccc34)cs2)c2cc(F)ccc21`, the IC50 – broadly, the concentration at which inhibition is half-maximal – was found to be 970 nM.
